The nature of data set [1]: Inhibition of RNA polymerase 2 in human HeLa cell nuclear extract assessed as reduction in RNA transcription by PAGE analysis. It counts as cell-based. In a few lines: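 In vitro transcription by RNA polymerase II in HeLa cell nuclear extract; RNA products resolved on 6% TBE-urea polyacrylamide gels.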
Data set [2] addresses T1, DNA polymerase gamma (Homo sapiens, UniProt P54098).
T1 sequence (P54098 whole entry): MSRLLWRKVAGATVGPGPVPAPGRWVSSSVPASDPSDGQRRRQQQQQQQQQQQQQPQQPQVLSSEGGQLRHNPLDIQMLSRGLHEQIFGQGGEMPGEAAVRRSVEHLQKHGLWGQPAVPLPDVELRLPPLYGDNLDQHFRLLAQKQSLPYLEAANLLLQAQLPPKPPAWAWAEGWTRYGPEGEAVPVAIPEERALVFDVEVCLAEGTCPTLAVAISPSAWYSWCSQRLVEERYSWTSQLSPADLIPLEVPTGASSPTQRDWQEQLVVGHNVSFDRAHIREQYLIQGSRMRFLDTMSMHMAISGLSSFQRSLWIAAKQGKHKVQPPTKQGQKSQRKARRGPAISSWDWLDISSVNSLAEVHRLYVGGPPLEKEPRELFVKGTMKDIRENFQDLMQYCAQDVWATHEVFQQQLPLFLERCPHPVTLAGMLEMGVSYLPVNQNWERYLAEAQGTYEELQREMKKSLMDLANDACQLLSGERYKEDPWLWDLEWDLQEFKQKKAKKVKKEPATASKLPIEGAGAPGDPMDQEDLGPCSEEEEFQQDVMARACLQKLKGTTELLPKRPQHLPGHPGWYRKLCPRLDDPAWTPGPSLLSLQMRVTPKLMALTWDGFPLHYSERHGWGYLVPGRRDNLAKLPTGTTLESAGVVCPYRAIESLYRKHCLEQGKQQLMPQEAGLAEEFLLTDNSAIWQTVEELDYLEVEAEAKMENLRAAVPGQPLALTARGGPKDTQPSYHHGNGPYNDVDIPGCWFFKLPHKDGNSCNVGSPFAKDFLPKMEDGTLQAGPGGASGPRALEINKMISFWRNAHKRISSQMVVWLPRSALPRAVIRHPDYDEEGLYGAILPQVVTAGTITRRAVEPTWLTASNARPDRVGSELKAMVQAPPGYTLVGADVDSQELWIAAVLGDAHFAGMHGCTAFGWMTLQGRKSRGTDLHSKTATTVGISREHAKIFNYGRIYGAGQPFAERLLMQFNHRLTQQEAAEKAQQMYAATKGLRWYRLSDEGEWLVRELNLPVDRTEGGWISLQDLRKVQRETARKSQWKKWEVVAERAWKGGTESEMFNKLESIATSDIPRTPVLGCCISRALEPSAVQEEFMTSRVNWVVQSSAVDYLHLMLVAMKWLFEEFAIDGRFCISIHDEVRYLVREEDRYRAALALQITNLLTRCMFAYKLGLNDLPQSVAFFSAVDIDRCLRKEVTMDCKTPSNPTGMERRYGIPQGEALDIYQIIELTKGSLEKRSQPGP
As to the kind of experiment: Inhibition of human DNA polymerase-gamma assessed as reduction in [3H]dTTP incorporation in to activated calf thymus DNA substrate at 100 uM by scintillation counting method relative to control. The conditions noted are these: human DNA polymerase-gamma enzyme, probe [3H]dTTP.

Data set [3] deals with DNA polymerase beta (Homo sapiens, UniProt P06746). As to the kind of experiment: Inhibition of human DNA polymerase-beta assessed as reduction in [3H]dTTP incorporation in to activated calf thymus DNA substrate at 100 uM by scintillation counting method relative to control. The conditions noted are these: human DNA polymerase-beta enzyme, probe [3H]dTTP.
Data set [4] addresses T2, DNA polymerase alpha (Homo sapiens, UniProt P09884).
T2 sequence (P09884 whole entry): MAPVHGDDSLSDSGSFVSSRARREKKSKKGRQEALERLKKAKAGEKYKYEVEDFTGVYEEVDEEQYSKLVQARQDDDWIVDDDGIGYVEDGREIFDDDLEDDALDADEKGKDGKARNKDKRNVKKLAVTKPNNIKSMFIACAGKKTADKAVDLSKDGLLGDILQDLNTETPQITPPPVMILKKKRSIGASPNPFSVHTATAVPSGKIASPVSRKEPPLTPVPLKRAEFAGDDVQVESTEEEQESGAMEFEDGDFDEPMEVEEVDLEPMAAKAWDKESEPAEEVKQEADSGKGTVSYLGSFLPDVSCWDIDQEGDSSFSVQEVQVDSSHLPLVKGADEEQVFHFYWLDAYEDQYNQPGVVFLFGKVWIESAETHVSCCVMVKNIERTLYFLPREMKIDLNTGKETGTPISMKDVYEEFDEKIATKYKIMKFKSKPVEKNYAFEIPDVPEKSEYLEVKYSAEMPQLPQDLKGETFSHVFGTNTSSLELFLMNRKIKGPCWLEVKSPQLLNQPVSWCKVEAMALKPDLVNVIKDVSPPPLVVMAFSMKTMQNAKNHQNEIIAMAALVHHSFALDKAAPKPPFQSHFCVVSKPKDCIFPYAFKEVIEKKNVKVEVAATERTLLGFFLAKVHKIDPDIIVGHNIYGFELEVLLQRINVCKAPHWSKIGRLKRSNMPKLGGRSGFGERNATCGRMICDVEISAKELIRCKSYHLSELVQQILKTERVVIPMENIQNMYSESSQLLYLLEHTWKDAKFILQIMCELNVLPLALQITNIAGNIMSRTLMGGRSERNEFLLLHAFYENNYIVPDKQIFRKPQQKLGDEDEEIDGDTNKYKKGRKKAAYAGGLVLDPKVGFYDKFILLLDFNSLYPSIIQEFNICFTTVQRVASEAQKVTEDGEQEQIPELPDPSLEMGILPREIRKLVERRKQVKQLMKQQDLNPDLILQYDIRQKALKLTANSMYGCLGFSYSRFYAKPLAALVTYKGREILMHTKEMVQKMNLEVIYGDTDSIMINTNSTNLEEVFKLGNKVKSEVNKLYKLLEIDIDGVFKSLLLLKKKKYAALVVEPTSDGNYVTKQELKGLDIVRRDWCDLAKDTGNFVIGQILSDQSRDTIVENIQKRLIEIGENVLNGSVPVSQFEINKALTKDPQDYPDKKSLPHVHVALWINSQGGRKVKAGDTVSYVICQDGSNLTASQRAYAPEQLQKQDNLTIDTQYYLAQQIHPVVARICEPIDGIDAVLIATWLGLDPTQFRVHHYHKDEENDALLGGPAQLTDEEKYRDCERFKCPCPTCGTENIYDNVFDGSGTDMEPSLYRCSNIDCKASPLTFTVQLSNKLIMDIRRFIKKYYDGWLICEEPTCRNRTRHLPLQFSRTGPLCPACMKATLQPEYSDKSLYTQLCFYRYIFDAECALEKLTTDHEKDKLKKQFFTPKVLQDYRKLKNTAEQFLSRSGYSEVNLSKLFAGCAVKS
The data set can be described thus: Inhibition of human DNA polymerase-alpha assessed as reduction in [3H]dTTP incorporation in to activated calf thymus DNA substrate at 100 uM by scintillation counting method relative to control. The settings on record: human DNA polymerase-alpha enzyme, probe [3H]dTTP.

The target of data set [5] is RNA-directed RNA polymerase (Hepacivirus hominis, UniProt O39930). The data set can be described thus: Inhibition of HCV NS5B RNA-dependent RNA polymerase activity assessed as reduction in radiolabeled-CTP incorporation into RNA using cIRES template measured after 2 hrs by microscintillation counting method.
The target of data set [6] is DNA-directed RNA polymerase, mitochondrial (Homo sapiens, UniProt O00411). As to the kind of experiment: Inhibition of human mitochondrial DNA-dependent RNA polymerase activity at 100 uM using 33P-RNA/DNA primer/template by phosphor-imaging analysis.
The target in data set [7] is RNA-directed RNA polymerase (Hepacivirus hominis) (UniProt O39930). As to the kind of experiment: Inhibition of HCV NS5B RNA-dependent RNA polymerase assessed as chain termination of RNA synthesis by measuring reduction in dUTP incorporation at 100 uM using 33P-labeled 5'-GG-3'/5'-AUGUAUAAUUAUUGUAGCC-3' as primer/template measured after 2 hrs by phosphor-screening analysis. The method in brief:
(§1)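 Recombinant NS5B (2 μM) with 1 μM template and 0.5 μM 33P-labeled GG primer in 40 mM Tris-HCl pH 8, 3 mM DTT, 20 mM NaCl, 6 mM MgCl2. Started with combinations of CTP, ATP, UTP, test NTP and 3'-dUTP, each 100 μM; 2 h at 30°C. Samples denatured 95°C 5 min, resolved on 22.5% polyacrylamide urea sequencing gel, phosphor-screen imaged.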

For data set [8] the target is unchanged. As to the kind of experiment: Inhibition of HCV NS5B RNA-dependent RNA polymerase assessed as chain termination of RNA synthesis by measuring reduction in UTP incorporation at 100 uM using 33P-labeled 5'-GG-3'/5'-AUGUAUAAUUAUUGUAGCC-3' as primer/template measured after 2 hrs by phosphor-screening analysis. In a few lines:
as §1

A short description of data set [9]: Cytotoxicity against human MT4 cells treated for 8 days measured post-last dose by Celltiter-glo luminescent assay. It counts as cell-based. The method in brief: (§2)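 Cells at 1×10^5/well on collagen I, first kept 8 days in recommended medium without drug. Then compound exposure for 8 days, refed every other day. Viability by CellTiter-Glo luminescence; CC50 by curve fitting.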

Data set [10] can be described thus: Cytotoxicity against human U937 cells treated for 8 days measured post-last dose by Celltiter-glo luminescent assay. It counts as cell-based, U-937. In a few lines:
as §2

The nature of data set [11]: Cytotoxicity against human HeLa cells treated for 8 days measured post-last dose by Celltiter-glo luminescent assay. It counts as cell-based. In a few lines:
as §2

Data set [12] is described as follows: Cytotoxicity against human HepG2 cells treated for 8 days measured post-last dose by Celltiter-glo luminescent assay. It counts as cell-based. In a few lines:
as §2

Data set [13] can be described thus: Cytotoxicity against human HuH7 cells treated for 8 days measured post-last dose by Celltiter-glo luminescent assay. It counts as cell-based, Huh-7. The method in brief: as §2
The nature of data set [14]: Cytotoxicity against human A549 cells treated for 8 days measured post-last dose by Celltiter-glo luminescent assay. It counts as cell-based. The method in brief: as §2

Active and inactive are the calls of the source. The rule behind the calls is not given here.

Chain of RNA-directed RNA polymerase (O39930 whole entry): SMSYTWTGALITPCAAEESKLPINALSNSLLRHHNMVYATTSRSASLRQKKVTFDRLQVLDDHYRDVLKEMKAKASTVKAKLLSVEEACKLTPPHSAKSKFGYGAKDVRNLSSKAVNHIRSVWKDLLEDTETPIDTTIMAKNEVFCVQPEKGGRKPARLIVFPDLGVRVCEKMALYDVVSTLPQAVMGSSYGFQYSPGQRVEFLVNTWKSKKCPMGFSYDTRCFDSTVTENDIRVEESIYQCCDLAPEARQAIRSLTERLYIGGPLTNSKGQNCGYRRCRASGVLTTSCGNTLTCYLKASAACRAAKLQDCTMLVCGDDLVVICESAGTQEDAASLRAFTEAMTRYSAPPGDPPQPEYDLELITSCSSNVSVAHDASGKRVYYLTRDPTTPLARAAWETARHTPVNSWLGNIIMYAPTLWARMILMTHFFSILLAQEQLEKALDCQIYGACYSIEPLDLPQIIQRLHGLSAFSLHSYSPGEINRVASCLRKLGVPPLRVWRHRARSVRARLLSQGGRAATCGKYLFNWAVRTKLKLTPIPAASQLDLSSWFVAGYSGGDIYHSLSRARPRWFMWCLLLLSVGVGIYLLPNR
Chain of DNA-directed RNA polymerase, mitochondrial (O00411 whole entry): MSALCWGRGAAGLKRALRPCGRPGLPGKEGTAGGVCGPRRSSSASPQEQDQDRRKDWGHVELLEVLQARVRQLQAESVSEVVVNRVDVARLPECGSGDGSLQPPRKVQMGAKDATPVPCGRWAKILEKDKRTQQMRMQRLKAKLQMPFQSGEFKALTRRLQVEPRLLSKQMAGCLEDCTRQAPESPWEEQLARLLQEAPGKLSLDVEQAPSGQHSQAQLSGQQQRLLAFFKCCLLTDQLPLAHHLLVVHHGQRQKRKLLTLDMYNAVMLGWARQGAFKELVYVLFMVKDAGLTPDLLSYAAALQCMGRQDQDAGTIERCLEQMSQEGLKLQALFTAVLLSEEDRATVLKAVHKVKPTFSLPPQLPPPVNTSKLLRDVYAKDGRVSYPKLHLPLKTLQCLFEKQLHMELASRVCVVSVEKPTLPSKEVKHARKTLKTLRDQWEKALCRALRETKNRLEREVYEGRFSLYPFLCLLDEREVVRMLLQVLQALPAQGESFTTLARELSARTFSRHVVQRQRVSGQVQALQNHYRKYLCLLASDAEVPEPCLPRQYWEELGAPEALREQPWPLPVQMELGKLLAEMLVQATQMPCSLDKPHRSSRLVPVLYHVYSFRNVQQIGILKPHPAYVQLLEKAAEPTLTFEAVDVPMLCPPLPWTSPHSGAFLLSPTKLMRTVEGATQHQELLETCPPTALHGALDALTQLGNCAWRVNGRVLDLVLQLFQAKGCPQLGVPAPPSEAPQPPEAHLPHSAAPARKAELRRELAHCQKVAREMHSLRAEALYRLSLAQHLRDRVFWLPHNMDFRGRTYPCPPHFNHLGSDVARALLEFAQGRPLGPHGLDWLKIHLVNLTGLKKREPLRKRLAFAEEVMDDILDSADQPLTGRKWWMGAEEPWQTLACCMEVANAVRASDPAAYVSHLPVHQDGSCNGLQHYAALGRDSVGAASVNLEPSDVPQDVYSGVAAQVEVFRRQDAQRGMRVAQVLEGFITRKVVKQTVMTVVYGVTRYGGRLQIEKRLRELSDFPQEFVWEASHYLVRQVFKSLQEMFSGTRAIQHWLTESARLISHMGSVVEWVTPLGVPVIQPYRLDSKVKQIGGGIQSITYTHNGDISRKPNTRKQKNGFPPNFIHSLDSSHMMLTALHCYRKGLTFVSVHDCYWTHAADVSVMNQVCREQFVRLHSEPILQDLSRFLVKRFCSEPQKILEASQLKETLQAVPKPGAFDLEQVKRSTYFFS
Chain of RNA-directed RNA polymerase (Hepacivirus hominis) (O39930 1-591): as the sequence (O39930 whole entry) above

As to `O=c1ccn([C@@H]2O[C@H](COP(=O)(O)OP(=O)(O)OP(=O)(O)O)[C@@H](O)[C@]2(F)Cl)c(=O)[nH]1`, the IC50 is over 100000 nM in data set [1] and 300 nM in data set [5]. For the same compound, the results for the inhibition at 100 µM in data set [2], in [3] and in [4] were 15.7%, 24.7% and 70.8%, respectively.

For the compound `C[C@]1(Cl)[C@H](n2ccc(=O)[nH]c2=O)O[C@](F)(COP(=O)(O)OP(=O)(O)OP(=O)(O)O)[C@H]1O`, the IC50 is over 100000 nM in data set [1] and 110 nM in [5]. The inhibition at 100 µM in data set [2] turned out to be 18.4%; in data set [3], 24.3%; in [4], 19.7%. Moreover, the “inhibition (INH)” value in data set [6] is given as “Not Active”.

Turning to `C[C@@]1(Cl)[C@H](O)[C@@H](COP(=O)(O)OP(=O)(O)OP(=O)(O)O)O[C@H]1n1ccc(=O)[nH]c1=O` [4A-TP], the IC50 in [1] was over 100000 nM. In addition, the values for the inhibition at 100 µM in [2], in data set [3] and in data set [4] were 9.5%, 22.6% and 34.5%, respectively. The “inhibition (INH)” value in [6] is recorded as “Active”.

For the compound `C[C@@]1(O)[C@H](O)[C@@H](COP(=O)(O)OP(=O)(O)OP(=O)(O)O)O[C@H]1n1ccc(=O)[nH]c1=O`, the IC50 in data set [1] is over 100000 nM. The inhibition at 100 µM in data set [2] is 14.6%; in data set [3] it was -0.008%; in [4], 22.4%. Besides, the “inhibition (INH)” value in data set [6] was “Active”.

In the case of `C[C@]1(O)[C@H](n2ccc(=O)[nH]c2=O)O[C@](F)(COP(=O)(O)OP(=O)(O)OP(=O)(O)O)[C@H]1O` [ADAFOSBUVIR 5'-TRIPHOSPHATE], the inhibition result in data set [7] and in data set [8] was “Active” throughout. Moreover, the IC50 was over 100000 nM in data set [1] and 140 nM in data set [5]. For the same compound, the inhibition at 100 µM in [2] worked out at 9.6%; in data set [3], 12.6%; in data set [4], 16.1%. Besides, the “inhibition (INH)” value in data set [6] is “Not Active”.

For the compound `COc1nc(N)nc2c1ncn2[C@@H]1O[C@H](COP(=O)(N[C@@H](C)C(=O)OCC(C)(C)C)Oc2cccc3ccccc23)[C@@H](O)[C@@]1(C)O` (some centres undefined) [BMS-986094], the CC50 at 192 h in [9] was found to be 960 nM; in data set [10], 170 nM; in data set [11] it was 13400 nM; in data set [12], 1500 nM; in data set [13], 350 nM; in data set [14] it was 7800 nM.

With `C[C@]1(F)[C@H](n2ccc(=O)[nH]c2=O)O[C@](F)(COP(=O)(O)OP(=O)(O)OP(=O)(O)O)[C@H]1O`, the figures for the IC50 in data set [1] and in data set [5] were over 100000 nM and 860 nM, respectively. For the same compound, the inhibition at 100 µM was -10% in data set [2], 15.2% in data set [3] and 40.9% in data set [4].

As for `C[C@@]1(F)[C@H](O)[C@@H](COP(=O)(O)OP(=O)(O)OP(=O)(O)O)O[C@H]1n1ccc(=O)[nH]c1=O` [GS-461203], the IC50 in data set [1] is over 100000 nM. For the same compound, the results for the inhibition at 100 µM in data set [2], in [3] and in data set [4] were 9.2%, 14% and 58.2%, respectively.

The values above are taken from ChEMBL document CHEMBL4393666, “Synthesis and Anti-HCV Activities of 4'-Fluoro-2'-Substituted Uridine Triphosphates and Nucleotide Prodrugs: Discovery of 4'-Fluoro-2'- C-methyluridine 5'-Phosphoramidate Prodrug (AL-335) for the Treatment of Hepatitis C Infection” (J Med Chem, 2019).
